assay: Toxicity liver stage against HepG2, at 10uM; assay type: cell-based; design: test concentration 10 uM, cell line HepG2-A16-CD81EGFP; settings: human, HepG2-A16-CD81EGFP cells; read-out: INHIBITION
Summary of the method: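 Uninfected HepG2-A16-CD81EGFP cells, 3 × 10^3 per well, 1536-well, plated on prespotted compound at 10 μM final, parasite-free screening media added to match infected plates; puromycin 10 μM positive, DMSO 0.5% negative; run in parallel with 48 h PbLuc assay at 37 °C, 5% CO2; viability by CellTiter-Glo luminescence, normalized to controls.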

Row | Compound | cytotoxicity at 10 µM
1 | COc1ccc(O[C@H]2COCCN(Cc3c[nH]c4ccccc34)C2)cc1 | 1.82%
2 | C[C@@H](NC(=O)c1cnccn1)c1c(-c2ccc(F)cc2)noc1C(=O)O | 1.02%
3 | Cc1ccn(CCC(=O)NCc2ccco2)n1 | 5.94%
4 | CN1C[C@H](O)[C@]2(CCN(Cc3ccc(OC(F)(F)F)cc3)C2)S1(=O)=O | -5.57%
5 | COc1ccccc1C(=O)N1CC(=O)N(CC(C)C)CC(O)C1 (stereo unspecified) | 4.37%
6 | O=C(Nc1nc2c(s1)CN(S(=O)(=O)C1CC1)CC2)c1cccc(Cl)c1 | 1.55%
7 | O=c1ccc2c([nH]1)CCN(S(=O)(=O)c1ccc3c(c1)OCCO3)C2 | -3.06%
8 | CCOCC(=O)NCc1cc(C2CC2)n(C2CCCC2)n1 | -0.165%
9 | C[C@@H]1CN(C(=O)Cc2ccsc2)C[C@]12CCN(CCN(C)C)C2=O | -1.1%
10 | CCN1CCOCC2(CCCN(C(=O)c3cccc(O)c3)C2)C1 (stereo unspecified) | 0.14%
11 | Cc1nnc([C@@H]2C[C@H]3CN(C(=O)C4CC4)C[C@H]3O2)[nH]1 | 19.8%
12 | Cc1cnc(C(=O)N2C[C@H]3CCCC(OCc4cccnc4)[C@H]3C2)cn1 (stereo partly specified) | 3.51%
13 | Cc1csc(CN2CC[C@H]3C[C@H](c4ccncn4)O[C@@H]3C2)n1 | -148%
14 | COc1cccc(NC(=O)CC2Cn3ncnc3NC2=O)c1 (stereo unspecified) | 4.4%
15 | Cn1cc(C(=O)Nc2ccc3c(c2)CN(C(=O)c2ccco2)CC3)nn1 | 0.0452%
16 | O=C(NCCn1ccc(-c2ccncc2)n1)c1ccncc1 | -19.1%
17 | CCCNC(=O)c1c(-n2cnnn2)sc2c1CCC2 | 4.05%
18 | Cc1occc1C(=O)N1CCc2ncnc(-c3cnn(C)c3)c2CC1 | -4.77%
19 | O=C(C1CCOCC1)N1CCc2ncnc(-c3ccc(F)cc3)c2CC1 | -6.28%
20 | CCOc1ccc2oc(-c3cn(C)nc3C)c(O)c(=O)c2c1 | 7.72%
21 | c1ccc2c3c([nH]c2c1)C(c1nn[nH]n1)CCC3 (stereo unspecified) | -7.23%
22 | COc1nsc2nc(C3CCCN3C(C)=O)ccc12 (stereo unspecified) | 6.78%
23 | Cc1cc(C)nc(N2CCC(Cn3cc(C(=O)N(C)C)cn3)CC2)n1 | 6.28%

Row | Compound | cytotoxicity at 10 µM
24 | CNC(=O)CCc1cc(C)nc(C2CCCCN2)n1 (stereo unspecified) | -9.83%
25 | C[C@]1(O)CCN(Cc2nccs2)C[C@@H]1Oc1cccc(F)c1 | -0.779%
26 | Cc1cc2cc(C(=O)N[C@@H]3CC[C@@H](N4CCCC4)[C@@H]3O)ccc2o1 | -4.72%
27 | CN(C)C(=O)C1(CCCc2ccncc2)CCCN1 (stereo unspecified) | 0.59%
28 | O=C(c1cccc(O)c1)N1CCN(Cc2nnc(C3CCC3)o2)CC1 | -8.52%
29 | Cc1cc(CC(=O)N(C)Cc2cccc(OC(C)C)c2)n[nH]1 | 1.1%
30 | NS(=O)(=O)c1ccc(N2CCN(CCCc3cn[nH]c3)CC2)cc1 | -145%
31 | CSc1ccc(NCC(=O)NCC(=O)N2CCCC2)cc1F | 2.63%
32 | O=C1NCCCN1Cc1nc(-c2ccc(N3CCCCC3)cc2)no1 | 3.24%
33 | CNC(=O)c1cccc(NCCOc2ccc(CC#N)cc2)c1C | -0.662%
34 | CNC(=O)c1cccnc1NCc1ccc(-n2cccn2)cc1 | 14.1%
35 | COCCOCC(=O)NCc1ccc(N(C)C)nc1 | 8.87%
36 | CSCC(=O)N(Cc1ccccn1)Cc1ccccc1C | 7.79%
37 | Cc1c(C(=O)N2CCCSCC2)nnn1-c1ccccc1Cl | 8.31%
38 | c1cc(CNCc2ccnc(N3CCOCC3)c2)c2c(c1)OCCCO2 | 7.82%
39 | CC(=O)N1CCN(CCNS(=O)(=O)c2cc(F)cc(F)c2)CC1 | 7.24%
40 | CCn1cnnc1CNC(=O)C1COc2ccc(Cl)cc2C1 (stereo unspecified) | -0.845%
41 | Cc1cc(-c2nc(-c3cccc(CN4CCOCC4)c3)no2)no1 | -7.33%
42 | O=C(NCCC1CCN(CC(F)(F)F)CC1)C1CCOC1 (stereo unspecified) | 5.69%
43 | NC(=O)c1cccc(CCNC(=O)N2Cc3ccccc3C2)c1 | -9.86%
44 | COCC(O)CN(C)c1ccnc2ccc(Cl)cc12 (stereo unspecified) | -5.93%
45 | NC(=O)N1CCC(C(=O)NC2CCc3nccn3C2)CC1 (stereo unspecified) | -2.09%
46 | CC(NCc1cnc(N2CCN(C)CC2)nc1)c1ccc(F)cc1 (stereo unspecified) | -5.26%

Row | Compound | cytotoxicity at 10 µM
47 | Cc1cnn(CCNCc2csc(COc3ccccc3)n2)c1 | 1.77%
48 | COc1cc(I)c(Cl)cc1C(=O)N(C)C | 11%
49 | CC(=O)c1c(F)cccc1NCC(O)C1CC1 (stereo unspecified) | 13.4%
50 | N#Cc1ccc(N2CCCN(CC(=O)N3CCC3)CC2)cc1 | -8.38%
51 | CCn1c(CN(C)C(C)CSC)nc2c(F)cccc21 (stereo unspecified) | 5.73%
52 | Cc1nn(C)c(C)c1NC(=O)CN1CCCC1c1noc(C2CC2)n1 (stereo unspecified) | -12.1%
53 | CC(C)N(C)[C@@H]1CCN(S(C)(=O)=O)[C@H]1Cc1ccccc1 | 5.7%
54 | O=C(O)c1c(-c2ccncc2)ncc2c1CCN(Cc1ccco1)C2 | -3.6%
55 | Cn1cc(CN2CC[C@@H](O)[C@@H]2Cc2ccccc2)cn1 | -71.2%
56 | Cc1nnn2c1COCC(CNC(=O)c1ccc[nH]1)C2 (stereo unspecified) | 2.7%
57 | CNc1nc(C(=O)N2CCCn3nc(C(=O)N4CCCC4)cc3C2)cs1 | 4.57%
58 | COc1cc2c(cc1CNC(=O)C(C)n1ccnc1C(C)C)CCC2 (stereo unspecified) | 0.719%
59 | CC(C)c1noc(CN(C)C(=O)c2ncn[nH]2)n1 | 6.2%
60 | COCC(Nc1ncnc2sc(C(=O)O)c(C)c12)c1ccnn1C (stereo unspecified) | -18.7%
61 | CCN1CCc2[nH]cnc2C12CCN(C(=O)CCc1cccs1)CC2 | 0.688%
62 | CN(CC(O)CO)c1nc(-c2cccnc2)nc2c1CCNC2 (stereo unspecified) | -0.0186%
63 | CNC(=O)C1CCN(c2cc(C3CCNCC3)nc(C)n2)C1 (stereo unspecified) | -6.43%
64 | Cc1nc(NC(=O)N(C)Cc2ccsc2)nn1C | 1.81%
65 | CN(C)S(=O)(=O)NCc1cccnc1Oc1ccccc1 | 1.6%
66 | CCn1c(C)nnc1SCCNc1nc(C)nc2ncccc12 | 0.194%
67 | CCc1nc(C)c(C2CC(=O)Nc3c2c(-c2cccnc2)nn3C)[nH]1 (stereo unspecified) | -8.13%
68 | Cc1ccc(OC2(C(=O)O)CCN(C/C=C/c3ccco3)CC2)c(C)n1 | 0.449%
69 | N#Cc1cc2c(=O)n(CC(O)Cc3ccccc3)ccc2[nH]c1=O (stereo unspecified) | 2.86%

Row | Compound | cytotoxicity at 10 µM
70 | COc1ccc(NC(=O)Cn2nc(C)c(C)cc2=O)c(OC)c1 | -3.62%
71 | Cc1cccc(CN2CCCC(O)(CNCCN3CCCCC3)C2=O)c1 (stereo unspecified) | 1.02%
72 | Cc1ccccc1S(=O)(=O)N1CCCCC1c1ccn[nH]1 (stereo unspecified) | 12.1%
73 | Cc1noc(Cl)c1CCC(=O)N1CCN(c2ccccc2)CC1 | -1.37%
74 | Cc1ccccc1C(C)N(C)Cc1nc2c(cnn2C)c(=O)[nH]1 (stereo unspecified) | -6.69%
75 | O=C1CCCc2[nH]c(=O)c(C(=O)N(Cc3ccsc3)C3CC3)cc21 | -10.8%
76 | CC(C)C(C(=O)N1CCCN(c2cccnn2)CC1)n1cncn1 (stereo unspecified) | -20.7%
77 | Cc1cnn(CC2CCCCN2Cc2c(C)noc2C)c1 (stereo unspecified) | -11.2%
78 | COc1cc(C)nc(N2CCN(C(=O)COC3CCCC3)CC2)n1 | -3.78%
79 | Cc1cc(C(=O)NCc2cccnc2N(C)C)c(C)o1 | -9.51%
80 | O=C(c1ccc(-n2cccn2)nc1)N1CCCC(n2cccn2)C1 (stereo unspecified) | -4.75%
81 | Cc1cnn(CC2CCCN2Cc2nc3ccccc3c(=O)[nH]2)c1 (stereo unspecified) | -4.82%
82 | Cc1nc(C)n(C2CCCN(C(=O)c3c(C)nn4cccnc34)C2)n1 (stereo unspecified) | -29.2%
83 | Cc1nc2ccccc2nc1CN1CCOC(Cn2cccn2)C1 (stereo unspecified) | 1.1%
84 | Cc1ccc(C(=O)N2CCCC(CNS(C)(=O)=O)C2)o1 (stereo unspecified) | -16%
85 | COc1c(C)cnc(CN(C)C(=O)c2ccccc2O)c1C | -14.3%
86 | CCN1CCN(C2CCN(Cc3nc(-c4ccoc4)no3)CC2)C1=O | -7.39%
87 | CC(Cn1cccn1)NCc1nc(-c2cccc(Cl)c2)no1 (stereo unspecified) | -9.21%
88 | O=C(CN1CCOC(Cn2cccn2)C1)NCc1cccs1 (stereo unspecified) | -6.88%
89 | Cc1nnc2n1CCN(Cc1csc(Cc3ccccc3)n1)C2 | -9.41%
90 | O=C(c1ccc(C(F)(F)F)nc1)N1CCCC(n2cncn2)C1 (stereo unspecified) | -10.6%
91 | COc1ccc(OC)c(CCNC(=O)NC(C)Cn2ccnc2)c1 (stereo unspecified) | -1.06%
92 | Cc1cnn(CCNCC(O)COc2ccc(C#N)cc2)c1 (stereo unspecified) | -11.9%

Row | Compound | cytotoxicity at 10 µM
93 | CCCc1nc(CN2CCCC2Cn2cncn2)cs1 (stereo unspecified) | -9.39%
94 | CC(C)C(=O)N1CCN(C(=O)CCc2nnc(-c3ccccc3)o2)CC1 | -4.66%
95 | CCc1nnc(CNCC2CCN(CC(O)c3ccccc3)CC2)o1 (stereo unspecified) | -1.49%
96 | O=C(CCc1ccc(Br)cc1F)NS(=O)(=O)c1ccc2c(c1)OCCO2 | 2.48%
97 | CCc1nccn1C1CCCN(C(=O)c2cn3cccnc3n2)C1 (stereo unspecified) | 92.6%
98 | CC(C)OCCN(C)C(C)c1cccc(S(N)(=O)=O)c1 (stereo unspecified) | -8.6%
99 | Cc1ccsc1CN(C)Cc1nc2c(cnn2C)c(=O)[nH]1 | -0.575%
100 | CN(CC(=O)NC(Cc1ccsc1)c1cccnc1)Cc1ccccn1 (stereo unspecified) | 3.9%
101 | CC(C)[C@H](N)C(=O)N1CCCC(C2=Nc3ccccc3S(=O)(=O)N2)C1 (stereo partly specified) | 7.96%
102 | CCn1ncc2c1C(COCC1CC1)CN(C(=O)c1ccncn1)C2 (stereo unspecified) | -74.8%
103 | COCC(=O)N1CCC2(CC1)COCCN2Cc1ccc(F)cc1 | -73.4%
104 | O=C(Cc1cccc(F)c1)N1CCn2cc(Cn3cccn3)nc2C1 | -84.3%
105 | O=C(NCc1cn2c(n1)CN(Cc1cccnc1)CC2)C1CCC1 | 6.76%
106 | COc1ccccc1C(=O)N1CCCC1c1ncc2c(n1)CCNC2 (stereo unspecified) | -12.3%
107 | CN(C)c1ncc(-c2cc(C(=O)NCCO)n(CC3CC3)c2)cn1 | -3.53%
108 | CS(=O)(=O)N1CCC[C@]2(C[C@@H](Oc3ncccc3F)CO2)C1 | 4.09%
109 | NCc1ccc(Oc2ccc(F)c(F)c2)cc1C(F)(F)F | -0.587%
110 | CN1C(=O)[C@@H]2CC[C@H]1CN(C(=O)c1sccc1S(N)(=O)=O)C2 | 5.6%
111 | O=C(N1CCCC1)N1C[C@@H]2CC[C@H]1CN(Cc1ccncc1)C2 | 4.63%

From ChEMBL document CHEMBL4513216, “Probing the Open Global Health Chemical Diversity Library for Multistage-Active Starting Points for Next-Generation Antimalarials” (ACS Infect Dis, 2020)
